Assay results gathered from unrelated publications.
Lines come from different studies, so protocols differ.
Target: Discoidin domain-containing receptor 2 (DDR2, Homo sapiens, UniProt Q16832)
One construct used (Q16832 22-855): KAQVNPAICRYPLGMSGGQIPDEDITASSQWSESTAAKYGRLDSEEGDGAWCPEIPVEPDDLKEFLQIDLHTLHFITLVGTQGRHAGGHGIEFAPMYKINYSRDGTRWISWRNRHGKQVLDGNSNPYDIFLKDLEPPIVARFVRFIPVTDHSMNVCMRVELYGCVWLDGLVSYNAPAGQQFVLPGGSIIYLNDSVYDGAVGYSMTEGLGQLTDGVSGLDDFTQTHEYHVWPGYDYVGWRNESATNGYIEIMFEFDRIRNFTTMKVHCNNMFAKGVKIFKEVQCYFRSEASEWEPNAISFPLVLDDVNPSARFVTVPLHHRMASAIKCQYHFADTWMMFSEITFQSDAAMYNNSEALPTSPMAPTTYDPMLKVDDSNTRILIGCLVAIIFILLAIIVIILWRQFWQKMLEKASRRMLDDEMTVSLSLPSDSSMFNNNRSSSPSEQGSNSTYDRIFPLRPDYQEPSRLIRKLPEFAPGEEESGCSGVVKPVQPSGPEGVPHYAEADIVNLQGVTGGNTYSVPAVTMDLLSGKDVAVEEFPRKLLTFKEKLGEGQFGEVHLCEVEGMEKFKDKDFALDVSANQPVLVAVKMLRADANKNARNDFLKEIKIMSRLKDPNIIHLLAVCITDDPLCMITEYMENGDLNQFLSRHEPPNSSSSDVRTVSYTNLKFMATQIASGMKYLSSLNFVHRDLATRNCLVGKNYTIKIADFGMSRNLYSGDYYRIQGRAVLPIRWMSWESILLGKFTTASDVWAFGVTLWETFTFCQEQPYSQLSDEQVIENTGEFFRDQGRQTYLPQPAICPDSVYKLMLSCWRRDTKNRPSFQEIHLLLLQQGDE

CC(C)(C)c1nc(-c2cccc(NS(=O)(=O)c3c(F)cccc3F)c2F)c(-c2ccnc(N)n2)s1  remaining activity (enzyme activity; inhibitor; radiometric; 1 µM): 14%
CNC(=O)c1cc2c(Oc3ccc(NC(=O)C4(C(=O)Nc5ccc(F)cc5)CC4)cc3)ccnc2cc1OC  inhibition (enzyme activity; inhibitor; radiometric; 1 µM): 104%
O=C(NC[C@@H]1[C@H]2CN(C(=O)OCc3cc(C(F)(F)F)cc(C(F)(F)F)c3)C[C@@H]12)c1ccc2[nH]nnc2c1  remaining binding (cell-free assay; competition with immobilised ligand; 1 µM): 82%
CC(C)(O)[C@H]1CC[C@H](Nc2ccc3ncc(-c4cccc(C(F)(F)F)c4)n3n2)CC1  remaining activity (enzyme activity; inhibitor; 1 µM): 49.5%
COc1cc2nccc(Oc3ccc(NC(=O)c4c5n(n(-c6ccc(F)cc6)c4=O)CCCC5)cc3)c2cc1OC  inhibition (enzyme activity; inhibitor; 0.1 µM): 20%
CCCS(=O)(=O)Nc1ccc(F)c(C(=O)c2c[nH]c3ncc(-c4ccc(Cl)cc4)cc23)c1F  inhibition (enzyme activity; inhibitor; 1 µM): < 10%
Cc1ccc(Nc2nccc(N(C)c3ccc4c(C)n(C)nc4c3)n2)cc1S(N)(=O)=O  remaining signal (cell-free assay; 0.5 µM): 36.2%
Cc1c[nH]c2nccc(Oc3c(F)cc(Nc4cc(Cl)nc(N)n4)cc3F)c12  remaining binding (cell-free assay; competition with immobilised ligand; 0.1 µM): 57%
CCN(CC)c1ccc(C2=NNC(=O)CC2C)cc1[N+](=O)[O-] (stereo not shown)  remaining activity (enzyme activity; inhibitor; 10 µM): 100%
O=C(Nc1ccc(Oc2ccc(F)cc2)cc1)N1CCc2ncccc2[C@H]1c1ccc(F)cc1  remaining binding (cell-free assay; competition with immobilised ligand; 1 µM): 100%
CNC(=O)c1cc(Oc2ccc(NC(=O)Nc3ccc(Cl)c(C(F)(F)F)c3)cc2)ccn1  inhibition (enzyme activity; inhibitor; 10 µM): 111%
CCN(CC)CCNC(=O)c1c(C)[nH]c(/C=C2\C(=O)Nc3ccc(F)cc32)c1C  remaining activity (enzyme activity; inhibitor; 0.1 µM): 101%
CO[C@H]1CC[C@H](CNc2ccc(S(=O)(=O)NC(=O)c3ccc(N4CCN(CC5=C(c6ccc(Cl)cc6)CC(C)(C)CC5)CC4)cc3Oc3cnc4[nH]ccc4c3)cc2[N+](=O)[O-])CC1  remaining binding (cell-free assay; competition with immobilised ligand; 1 µM): 100%
CCN(CC)CCNC(=O)c1c(C)[nH]c(/C=C2\C(=O)Nc3ccc(F)cc32)c1C  inhibition (enzyme activity; inhibitor; 10 µM): 31%
CCC(=O)N[C@H]1CC[C@@H](C(=O)N(C)c2ccc(-c3nc4ccccc4o3)cc2)C1  remaining binding (cell-free assay; competition with immobilised ligand; 1 µM): 100%
CC/C(=N\NC(=O)NCc1cccc(O)c1)c1ccc(O)c(C)c1O  inhibition (enzyme activity; inhibitor; 0.1 µM): 0.1%
